What was measured:
[1] = biological target: Histamine H1 receptor (Homo sapiens) (UniProt P35367); assay: Antagonist activity at human recombinant H1 receptor expressed in HEK-293 cells assessed as inhibition of histamine-induced intracellular Ca2+ release at 1 uM by fluorimetry; type: functional, cell-based; conditions: HEK293
Summary of the method: (§1)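 Functional assays run by a contract lab on CHO or HEK-293 cells stably expressing the human receptor. Read-out was intracellular cAMP, IP1 or Ca2+ release. A single test concentration of 1.0E-06 was used, in duplicate. Data are mean % of the control response.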

[2] = biological target: 5-hydroxytryptamine receptor 2A (Homo sapiens) (UniProt P28223); assay: Antagonist activity at human recombinant 5HT2A receptor expressed in HEK293 cells assessed as inhibition of serotonin-induced intracellular IP1 release at 1 uM by HTRF assay; type: functional, cell-based; summary of the method: as §1
5-hydroxytryptamine receptor 2A (Homo sapiens), sequence (P28223 whole entry): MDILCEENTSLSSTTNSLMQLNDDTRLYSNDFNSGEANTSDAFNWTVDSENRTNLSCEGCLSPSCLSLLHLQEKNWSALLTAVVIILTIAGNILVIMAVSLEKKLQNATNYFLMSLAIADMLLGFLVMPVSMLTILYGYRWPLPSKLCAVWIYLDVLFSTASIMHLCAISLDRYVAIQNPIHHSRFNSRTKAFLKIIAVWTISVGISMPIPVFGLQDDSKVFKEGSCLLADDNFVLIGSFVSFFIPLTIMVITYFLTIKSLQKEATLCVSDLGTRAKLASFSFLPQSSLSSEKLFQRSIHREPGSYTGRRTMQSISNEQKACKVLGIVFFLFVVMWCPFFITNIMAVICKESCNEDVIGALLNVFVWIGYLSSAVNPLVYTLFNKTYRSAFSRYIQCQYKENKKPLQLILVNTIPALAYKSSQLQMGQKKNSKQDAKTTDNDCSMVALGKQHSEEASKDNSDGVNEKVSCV

[3] = biological target: D(3) dopamine receptor (Homo sapiens) (UniProt P35462); assay: Agonist activity at human recombinant D3 receptor expressed in CHO cells assessed as intracellular cAMP release at 1 uM by HTRF method; type: functional, cell-based; summary of the method: as §1
D(3) dopamine receptor (Homo sapiens), sequence (P35462 whole entry): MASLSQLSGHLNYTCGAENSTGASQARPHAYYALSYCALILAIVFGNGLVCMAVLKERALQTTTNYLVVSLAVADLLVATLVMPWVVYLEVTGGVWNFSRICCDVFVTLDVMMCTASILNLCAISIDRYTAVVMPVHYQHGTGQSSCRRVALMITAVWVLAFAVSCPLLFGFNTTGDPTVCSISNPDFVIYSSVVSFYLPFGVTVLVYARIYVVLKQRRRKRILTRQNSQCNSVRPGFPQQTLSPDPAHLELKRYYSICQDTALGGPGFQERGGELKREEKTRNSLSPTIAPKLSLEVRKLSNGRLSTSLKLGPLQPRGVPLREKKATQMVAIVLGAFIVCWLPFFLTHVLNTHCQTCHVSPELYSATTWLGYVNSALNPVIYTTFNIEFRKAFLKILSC

[4] = biological target: D(2) dopamine receptor (Homo sapiens) (UniProt P14416); assay: Agonist activity at human recombinant D2 receptor expressed in HEK293 cells at 1 uM; type: cell-based; summary of the method: as §1
D(2) dopamine receptor (Homo sapiens), sequence (P14416 whole entry): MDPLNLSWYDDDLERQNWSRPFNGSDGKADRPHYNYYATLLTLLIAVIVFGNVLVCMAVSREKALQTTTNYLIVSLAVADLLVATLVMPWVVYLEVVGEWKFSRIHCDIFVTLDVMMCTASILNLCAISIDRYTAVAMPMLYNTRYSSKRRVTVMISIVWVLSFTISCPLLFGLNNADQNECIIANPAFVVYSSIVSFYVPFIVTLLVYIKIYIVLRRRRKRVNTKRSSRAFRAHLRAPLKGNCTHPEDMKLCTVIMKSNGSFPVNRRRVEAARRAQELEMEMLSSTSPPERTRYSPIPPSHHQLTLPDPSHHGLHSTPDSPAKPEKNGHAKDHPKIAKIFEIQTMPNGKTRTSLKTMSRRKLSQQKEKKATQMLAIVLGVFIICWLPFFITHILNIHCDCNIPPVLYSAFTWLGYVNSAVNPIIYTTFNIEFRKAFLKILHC

[5] = biological target: 5-hydroxytryptamine receptor 7 (Homo sapiens) (UniProt P34969); assay: Antagonist activity at human recombinant 5HT7 receptor expressed in CHO cells assessed as inhibition of serotonin-induced intracellular cAMP release at 1 uM by HTRF assay; type: functional, cell-based; summary of the method: as §1
5-hydroxytryptamine receptor 7 (Homo sapiens), sequence (P34969 whole entry): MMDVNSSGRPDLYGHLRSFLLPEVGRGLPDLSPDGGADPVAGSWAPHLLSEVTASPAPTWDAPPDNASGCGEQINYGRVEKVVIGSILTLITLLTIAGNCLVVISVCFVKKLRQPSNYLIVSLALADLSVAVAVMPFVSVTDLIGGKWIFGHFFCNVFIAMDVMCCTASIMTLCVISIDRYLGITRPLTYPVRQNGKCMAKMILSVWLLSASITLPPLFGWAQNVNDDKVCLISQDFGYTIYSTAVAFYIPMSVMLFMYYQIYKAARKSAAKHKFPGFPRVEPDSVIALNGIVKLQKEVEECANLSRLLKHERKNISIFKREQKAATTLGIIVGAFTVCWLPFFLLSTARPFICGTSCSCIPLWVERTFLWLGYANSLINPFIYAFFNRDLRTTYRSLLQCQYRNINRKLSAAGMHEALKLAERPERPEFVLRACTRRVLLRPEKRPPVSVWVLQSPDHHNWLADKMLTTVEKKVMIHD

[6] = biological target: T1, 5-hydroxytryptamine receptor 2C (Homo sapiens) (UniProt P28335); assay: Displacement of [3H]-mesulergine from human cloned 5HT2C receptor expressed in HEK293 cells at 1 uM by scintillation counting analysis; type: cell-based
T1 sequence (whole entry): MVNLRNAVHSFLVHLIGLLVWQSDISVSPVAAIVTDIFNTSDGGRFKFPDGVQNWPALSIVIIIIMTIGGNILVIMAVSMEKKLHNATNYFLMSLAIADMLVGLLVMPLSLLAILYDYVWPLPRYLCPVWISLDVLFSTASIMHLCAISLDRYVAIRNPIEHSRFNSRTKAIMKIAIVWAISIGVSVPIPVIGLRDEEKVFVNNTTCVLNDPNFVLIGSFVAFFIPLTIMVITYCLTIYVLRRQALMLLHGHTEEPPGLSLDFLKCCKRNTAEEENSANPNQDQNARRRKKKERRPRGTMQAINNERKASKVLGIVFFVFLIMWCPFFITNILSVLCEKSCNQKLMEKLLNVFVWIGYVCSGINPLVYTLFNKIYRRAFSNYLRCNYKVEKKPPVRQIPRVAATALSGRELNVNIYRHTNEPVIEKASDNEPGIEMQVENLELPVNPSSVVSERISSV
Summary of the method: (§2)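 Extended binding screen run by a contract lab. Receptors were cloned human: 5-HT1A, 5-HT2A, 5-HT2C and H1 in HEK-293 cells; D1, α1, α2C and M3 in CHO cells; 5-HT6/7 and D2/3/4 in CHO cells. Radioligand displacement was done at a single 1.0E-06 concentration in duplicate. Results are mean % inhibition of control specific binding.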

[7] = biological target: T2, Alpha-2C adrenergic receptor (Homo sapiens) (UniProt P18825); assay: Displacement of [3H]RX821002 from human alpha2C adrenergic receptor expressed in CHO cells at 1 uM by scintillation counting analysis; type: cell-based; summary of the method: as §2
T2 sequence (whole entry): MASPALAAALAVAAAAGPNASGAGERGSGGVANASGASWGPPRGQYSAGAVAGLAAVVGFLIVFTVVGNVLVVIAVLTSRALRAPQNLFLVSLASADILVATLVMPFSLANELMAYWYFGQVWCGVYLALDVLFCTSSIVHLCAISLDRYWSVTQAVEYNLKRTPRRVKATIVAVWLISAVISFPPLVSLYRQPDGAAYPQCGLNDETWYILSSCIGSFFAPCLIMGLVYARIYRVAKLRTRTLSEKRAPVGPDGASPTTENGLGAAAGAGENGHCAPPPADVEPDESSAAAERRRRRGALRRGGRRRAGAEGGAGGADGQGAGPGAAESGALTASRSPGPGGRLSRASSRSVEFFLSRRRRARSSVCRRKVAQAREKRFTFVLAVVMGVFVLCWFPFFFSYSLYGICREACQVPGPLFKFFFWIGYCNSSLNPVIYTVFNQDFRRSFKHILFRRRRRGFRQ

[8] = biological target: T2, Alpha-2C adrenergic receptor (Homo sapiens); assay: Antagonist activity at human recombinant alpha2C adrenoceptor expressed in CHO cells assessed as inhibition of epinephrine-induced intracellular cAMP release at 1 uM by HTRF assay; type: functional, cell-based; summary of the method: as §1
[9] = biological target: T3, 5-hydroxytryptamine receptor 1A (Homo sapiens) (UniProt P08908); assay: Antagonist activity at human recombinant 5HT1A receptor expressed in HEK293 cells assessed as inhibition of 8-OH-DPAT-induced response at 1 uM; type: cell-based; summary of the method: as §1
T3 sequence (whole entry): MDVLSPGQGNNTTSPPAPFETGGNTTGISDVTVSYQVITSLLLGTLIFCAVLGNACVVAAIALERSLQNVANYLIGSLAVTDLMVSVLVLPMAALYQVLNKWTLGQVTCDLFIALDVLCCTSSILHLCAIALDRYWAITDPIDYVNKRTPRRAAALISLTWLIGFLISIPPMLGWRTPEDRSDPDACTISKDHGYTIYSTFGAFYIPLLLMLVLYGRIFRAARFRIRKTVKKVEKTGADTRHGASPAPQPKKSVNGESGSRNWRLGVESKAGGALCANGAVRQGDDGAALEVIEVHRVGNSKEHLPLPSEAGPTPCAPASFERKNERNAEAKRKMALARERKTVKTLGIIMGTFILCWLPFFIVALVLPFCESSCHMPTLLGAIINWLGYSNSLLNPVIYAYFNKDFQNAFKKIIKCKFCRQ

[10] = biological target: 5-hydroxytryptamine receptor 2A (Homo sapiens) (UniProt P28223); assay: Agonist activity at human recombinant 5HT2A receptor expressed in HEK293 cells assessed as intracellular IP1 release at 1 uM by HTRF assay; type: functional, cell-based; summary of the method: as §1
[11] = biological target: T4, Adrenergic receptor alpha-1 (Homo sapiens) (UniProt P35348+P25100+P35368); assay: Agonist activity at human recombinant alpha1 adrenoceptor expressed in CHO cells at 1 uM; type: cell-based; summary of the method: as §1
[12] = biological target: Histamine H1 receptor (Homo sapiens) (UniProt P35367); assay: Agonist activity at human recombinant H1 receptor expressed in HEK-293 cells assessed as intracellular Ca2+ release at 1 uM by fluorimetry; type: functional, cell-based; conditions: HEK293; summary of the method: as §1
[13] = biological target: D(3) dopamine receptor (Homo sapiens) (UniProt P35462); assay: Displacement of [3H]methylspiperione from human D3 receptor expressed in CHO cells at 1 uM by scintillation counting analysis; type: cell-based; summary of the method: as §2
[14] = biological target: T4, Adrenergic receptor alpha-1 (Homo sapiens); assay: Antagonist activity at human recombinant alpha1 adrenoceptor expressed in CHO cells assessed as inhibition of agonist induced response at 1 uM; type: cell-based; summary of the method: as §1
[15] = biological target: T3, 5-hydroxytryptamine receptor 1A (Homo sapiens); assay: Agonist activity at human recombinant 5HT1A receptor expressed in HEK293 cells at 1 uM; type: cell-based; summary of the method: as §1

Histamine H1 receptor (Homo sapiens), sequence (P35367 whole entry): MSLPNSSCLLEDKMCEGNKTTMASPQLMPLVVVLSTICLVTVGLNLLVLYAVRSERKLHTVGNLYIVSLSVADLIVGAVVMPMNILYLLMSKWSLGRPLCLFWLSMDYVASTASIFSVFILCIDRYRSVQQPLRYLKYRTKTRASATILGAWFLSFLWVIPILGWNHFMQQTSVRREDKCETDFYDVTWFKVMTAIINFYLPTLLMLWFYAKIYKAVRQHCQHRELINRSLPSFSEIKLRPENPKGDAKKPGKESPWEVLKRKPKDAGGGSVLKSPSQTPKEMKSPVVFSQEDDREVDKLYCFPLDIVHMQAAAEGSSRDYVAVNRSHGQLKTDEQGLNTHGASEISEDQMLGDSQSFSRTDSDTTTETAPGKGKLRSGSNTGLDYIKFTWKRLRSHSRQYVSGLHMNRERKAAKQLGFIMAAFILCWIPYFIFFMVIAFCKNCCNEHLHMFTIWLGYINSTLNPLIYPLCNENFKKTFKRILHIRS

| inhibition [1] | inhibition [2] | Activity [3] | Activity [4] | inhibition [5] | inhibition [6] | inhibition [7] | inhibition [8] | inhibition [9] | Activity [10] | Activity [11] | Activity [12] | inhibition [13] | inhibition [14] | Activity [15] | SMILES |
| --- | --- | --- | --- | --- | --- | --- | --- | --- | --- | --- | --- | --- | --- | --- | --- |
| 58% | 18% | 20% | 20% | 28% | 21% | 101% | 69% | 102% | 1% | 2% | -2% | 96% | 95% | 37% | COc1ccccc1N1CCN(CCCCN2C(=O)NC3(CCc4ccccc43)C2=O)CC1 (stereo unspecified) |
| 63% | 27% | 18% | 24% | 43% | 24% | 101% | 79% | 101% | 0% | 1% | -2% | 94% | 94% | 26% | COc1ccccc1N1CCN(CCCCN2C(=O)NC3(CCCc4ccccc43)C2=O)CC1 (stereo unspecified) |
|  |  |  |  |  | 61% | 99% |  |  |  |  |  | 93% |  |  | O=C1NC2(CCCc3ccccc32)C(=O)N1CCCCN1CCN(c2cccc(Cl)c2)CC1 (stereo unspecified) |
|  |  |  |  |  | 61% | 97% |  |  |  |  |  | 97% |  |  | O=C1NC2(CCc3ccccc32)C(=O)N1CCCCN1CCN(c2cccc(Cl)c2)CC1 (stereo unspecified) |
